Test results as given in ChEMBL document CHEMBL4145441, “Discovery of N-(5-((5-chloro-4-((2-(isopropylsulfonyl)phenyl)amino)pyrimidin-2-yl)amino)-4-methoxy-2-(4-methyl-1,4-diazepan-1-yl)phenyl)acrylamide (CHMFL-ALK/EGFR-050) as a potent ALK/EGFR dual kinase inhibitor capable of overcoming a variety of ALK/EGFR associated drug resistant mutants in NSCLC” (Eur J Med Chem, 2017).
The source made the active and inactive calls. The calls are words filed in the database; no cut-off is given here.

Assays:
Homo sapiens = organism: Homo sapiens; assay: Selectivity index, ratio of IC50 for recombinant human GST-tagged EGFR L858R mutant to IC50 for recombinant human GST-tagged EGFR L858R/T790M mutant
[1] = molecular target: T1, Epidermal growth factor receptor (Homo sapiens, UniProt P00533); assay: Inhibition of EGFR in human A549 cells assessed as reduction in EGF-induced AKT phosphorylation at Thr308 residue up to 3 uM after 4 hrs by immunoblotting method; type: cell-based
T1 sequence (P00533 whole entry): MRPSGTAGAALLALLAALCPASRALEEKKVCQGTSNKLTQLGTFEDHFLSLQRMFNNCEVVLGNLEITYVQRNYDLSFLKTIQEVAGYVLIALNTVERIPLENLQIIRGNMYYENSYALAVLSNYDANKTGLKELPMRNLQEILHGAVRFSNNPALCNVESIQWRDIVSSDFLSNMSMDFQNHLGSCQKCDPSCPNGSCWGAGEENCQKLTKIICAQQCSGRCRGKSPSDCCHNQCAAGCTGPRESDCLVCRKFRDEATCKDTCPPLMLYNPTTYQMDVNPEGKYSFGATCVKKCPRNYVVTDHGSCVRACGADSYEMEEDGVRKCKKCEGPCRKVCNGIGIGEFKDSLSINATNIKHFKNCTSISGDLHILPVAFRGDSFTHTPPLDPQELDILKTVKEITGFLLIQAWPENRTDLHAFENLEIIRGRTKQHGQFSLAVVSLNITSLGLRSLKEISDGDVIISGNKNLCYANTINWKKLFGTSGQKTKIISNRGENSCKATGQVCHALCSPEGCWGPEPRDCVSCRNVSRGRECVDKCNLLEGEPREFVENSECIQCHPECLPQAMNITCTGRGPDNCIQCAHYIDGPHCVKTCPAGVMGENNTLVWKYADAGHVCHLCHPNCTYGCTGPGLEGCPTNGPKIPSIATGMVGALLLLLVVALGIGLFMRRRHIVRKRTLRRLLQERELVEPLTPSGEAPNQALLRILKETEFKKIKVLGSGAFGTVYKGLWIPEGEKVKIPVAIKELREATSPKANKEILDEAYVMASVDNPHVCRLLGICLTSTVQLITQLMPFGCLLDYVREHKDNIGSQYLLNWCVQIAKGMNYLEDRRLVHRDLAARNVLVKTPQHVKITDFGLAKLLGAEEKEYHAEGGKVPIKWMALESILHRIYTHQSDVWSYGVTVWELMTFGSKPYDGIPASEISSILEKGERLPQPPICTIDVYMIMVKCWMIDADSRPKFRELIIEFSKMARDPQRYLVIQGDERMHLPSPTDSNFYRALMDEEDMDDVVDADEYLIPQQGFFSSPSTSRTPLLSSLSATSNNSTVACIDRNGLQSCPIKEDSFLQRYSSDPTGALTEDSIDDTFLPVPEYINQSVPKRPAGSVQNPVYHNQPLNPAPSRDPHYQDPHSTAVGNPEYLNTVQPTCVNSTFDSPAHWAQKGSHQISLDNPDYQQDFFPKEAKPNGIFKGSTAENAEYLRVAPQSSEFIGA

[2] = Half life in Sprague-Dawley rat at 1 mg/kg, iv; type: ADME, organism-based; details: in vivo
Summary of the method: (§1)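 Rats dosed once intravenously at 1 mg/kg or orally at 10 mg/kg. Plasma exposure parameters derived: AUC0-t, AUC0-∞, MRT(0-t), Cmax, Tmax, T1/2 and oral bioavailability (F%). Values reported as mean ± spread.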

NCI-H3255 = assay: Antiproliferative activity against human H3255 cells harboring EGFR L858R mutant after 72 hrs by CellTiter-Glo assay; type: functional; details: NCI-H3255, 72 h
[3] = molecular target: ALK tyrosine kinase receptor (Homo sapiens, UniProt Q9UM73, R1275Q); assay: Inhibition of recombinant human N-terminal GST/His6-fused ALK R1275Q mutant expressed in Sf9 insect cells using Tyr 1 peptide as substrate after 1 hr by Z-LYTE assay
[4] = molecular target: ALK tyrosine kinase receptor (Homo sapiens, UniProt Q9UM73); assay: Reversible inhibition of ALK phosphorylation at Tyr1604 residue in human NCI-H3122 cells at 30 to 300 nM measured 1 to 24 hrs post compound wash out by immunoblotting method; type: cell-based
[5] = Antiproliferative activity against CHL cells after 72 hrs by CellTiter-Glo assay; type: cell-based, Cricetulus griseus; details: chinese hamster
[6] = molecular target: ALK tyrosine kinase receptor (Homo sapiens, UniProt Q9UM73, C1156Y); assay: Inhibition of recombinant human N-terminal GST/His6-fused ALK C1156Y mutant expressed in Sf9 insect cells using Tyr 1 peptide as substrate after 1 hr by Z-LYTE assay
NCI-H1975 [7] = assay: Growth inhibition of human NCI-H1975 cells after 72 hrs by CellTiter-Glo assay; type: functional; details: NCI-H1975, 72 h
Summary of the method: (§2)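 Antiproliferative GI50 against H1975 and H3122 cells; each GI50 value obtained from triplicate testing.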

[8] = AUC (0 to infinity) in Sprague-Dawley rat at 1 mg/kg, iv; type: ADME, organism-based; parameters: dose 1 mg/kg, route intravenous, time infinity; details: in vivo; summary of the method: as §1
NCI-H1975 [9] = assay: Induction of apoptosis in human NCI-H1975 cells assessed as increase in cleaved caspase-3 expression level at 300 nM to 1 uM after 24 hrs by Western blot method; type: functional, cell-based
NCI-H3122 [10] = assay: Antiproliferative activity against human NCI-H3122 cells harboring EML4-fused ALK varian1 after 72 hrs by CellTiter-Glo assay; type: functional; details: NCI-H3122, 72 h; summary of the method: as §2
[11] = molecular target: T1, Epidermal growth factor receptor; assay: Inhibition of TEL-fused EGFR (unknown origin) expressed in mouse BAF3 cells assessed as decrease in cell proliferation after 72 hrs by CellTiter-Glo assay; type: cell-based
NCI-H1355 = assay: Antiproliferative activity against human NCI-H1355 cells harboring wild-type EGFR after 72 hrs by CellTiter-Glo assay; type: functional; details: NCI-H1355, 72 h
NCI-H1975 [12] = assay: Induction of apoptosis in human NCI-H1975 cells xenografted in po dosed nu/nu mouse administered for 21 days by DAB-chromogen-based TUNEL assay
[13] = molecular target: T1, Epidermal growth factor receptor; assay: Inhibition of EGFR phosphorylation at Y1068 in human NCI-H1975 cells at 30 nM after 4 hrs by immunoblotting method; type: cell-based
[14] = molecular target: T1, Epidermal growth factor receptor; assay: Inhibition of EGFR in human A549 cells assessed as reduction in EGF-induced STAT3 phosphorylation at Tyr705 residue up to 3 uM after 4 hrs by immunoblotting method; type: cell-based
[15] = molecular target: T1, Epidermal growth factor receptor; assay: Inhibition of EGFR in human PC9 cells assessed as inhibition of ERK-1/2 phosphorylation at Thr202/Tyr204 residues at 30 nM after 4 hrs by immunoblotting method; type: cell-based
[16] = MRT (0 to t) in Sprague-Dawley rat at 1 mg/kg, iv; type: ADME, organism-based; details: in vivo
Summary of the method: (§3)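 Pharmacokinetics in rats given a single dose either intravenously at 1 mg/kg or orally at 10 mg/kg. Plasma parameters derived include AUC0-t, AUC0-∞, MRT(0-t), Cmax, Tmax, T1/2 and oral F (%).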

[17] = system: Epidermal growth factor receptor (Homo sapiens), P00533 [L858R,T790M,C797S]; assay: Inhibition of full length EGFR L858R/T790M/C797S mutant (unknown origin) expressed in mouse BAF3 cells assessed as decrease in cell proliferation after 72 hrs by CellTiter-Glo assay; type: cell-based
Sequence of Epidermal growth factor receptor (Homo sapiens), P00533 [L858R,T790M,C797S] (P00533 whole entry T790M/C797S/L858R): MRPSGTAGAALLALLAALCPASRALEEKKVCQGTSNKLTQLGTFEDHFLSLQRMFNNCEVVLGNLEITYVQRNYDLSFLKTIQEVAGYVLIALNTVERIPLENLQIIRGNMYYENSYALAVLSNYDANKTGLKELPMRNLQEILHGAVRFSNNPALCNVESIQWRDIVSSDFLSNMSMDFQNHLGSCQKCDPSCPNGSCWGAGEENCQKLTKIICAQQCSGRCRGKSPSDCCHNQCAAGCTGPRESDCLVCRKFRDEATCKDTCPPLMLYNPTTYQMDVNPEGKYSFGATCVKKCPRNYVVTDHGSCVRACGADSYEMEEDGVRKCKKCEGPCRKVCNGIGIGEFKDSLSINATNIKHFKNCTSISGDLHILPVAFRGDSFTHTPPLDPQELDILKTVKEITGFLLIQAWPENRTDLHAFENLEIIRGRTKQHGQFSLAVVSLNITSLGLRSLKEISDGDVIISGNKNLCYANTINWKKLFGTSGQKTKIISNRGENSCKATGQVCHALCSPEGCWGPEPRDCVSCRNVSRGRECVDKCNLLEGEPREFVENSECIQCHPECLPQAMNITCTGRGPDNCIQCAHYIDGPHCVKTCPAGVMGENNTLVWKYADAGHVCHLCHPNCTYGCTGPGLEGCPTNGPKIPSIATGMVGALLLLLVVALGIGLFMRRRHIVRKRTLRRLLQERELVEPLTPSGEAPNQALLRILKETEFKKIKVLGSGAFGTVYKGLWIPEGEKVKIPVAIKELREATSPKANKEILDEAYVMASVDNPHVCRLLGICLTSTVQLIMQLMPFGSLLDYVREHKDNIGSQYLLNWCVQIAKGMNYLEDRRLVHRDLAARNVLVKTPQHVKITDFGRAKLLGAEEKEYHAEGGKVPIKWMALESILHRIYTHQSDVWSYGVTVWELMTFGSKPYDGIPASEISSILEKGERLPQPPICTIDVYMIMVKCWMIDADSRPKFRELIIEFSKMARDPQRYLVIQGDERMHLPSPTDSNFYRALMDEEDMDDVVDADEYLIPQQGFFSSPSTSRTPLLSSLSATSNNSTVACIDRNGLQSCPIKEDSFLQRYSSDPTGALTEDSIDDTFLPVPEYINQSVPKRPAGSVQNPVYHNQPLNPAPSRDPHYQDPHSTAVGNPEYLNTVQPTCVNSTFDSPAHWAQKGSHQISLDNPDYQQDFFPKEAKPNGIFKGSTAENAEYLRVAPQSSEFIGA

HCC827 = assay: Antiproliferative activity against human HCC827 cells harboring EGFR del19 mutant after 72 hrs by CellTiter-Glo assay; type: functional; details: HCC827, 72 h
NCI-H1975 [18] = assay: Antitumor activity against human NCI-H1975 cells xenografted in po dosed nu/nu mouse assessed as tumor growth inhibition administered for 21 days
[19] = molecular target: T1, Epidermal growth factor receptor; assay: Inhibition of EGFR in human A549 cells assessed as reduction in EGF-induced eIF4E phosphorylation at Ser209 residue up to 3 uM after 4 hrs by immunoblotting method; type: cell-based
[20] = molecular target: T1, Epidermal growth factor receptor; assay: Inhibition of full length EGFR del19 mutant (unknown origin) expressed in mouse BAF3 cells assessed as decrease in cell proliferation after 72 hrs by CellTiter-Glo assay; type: cell-based
[21] = molecular target: Epidermal growth factor receptor (Homo sapiens, UniProt P00533, L858R); assay: Inhibition of recombinant human GST-tagged EGFR L858R mutant expressed in Baculovirus expression system using Tyr 4 peptide as substrate after 1 hr in presence of ATP by Z-LYTE assay
Sequence of Epidermal growth factor receptor (Homo sapiens, UniProt P00533, L858R) (P00533 25-1210 L858R limits assumed): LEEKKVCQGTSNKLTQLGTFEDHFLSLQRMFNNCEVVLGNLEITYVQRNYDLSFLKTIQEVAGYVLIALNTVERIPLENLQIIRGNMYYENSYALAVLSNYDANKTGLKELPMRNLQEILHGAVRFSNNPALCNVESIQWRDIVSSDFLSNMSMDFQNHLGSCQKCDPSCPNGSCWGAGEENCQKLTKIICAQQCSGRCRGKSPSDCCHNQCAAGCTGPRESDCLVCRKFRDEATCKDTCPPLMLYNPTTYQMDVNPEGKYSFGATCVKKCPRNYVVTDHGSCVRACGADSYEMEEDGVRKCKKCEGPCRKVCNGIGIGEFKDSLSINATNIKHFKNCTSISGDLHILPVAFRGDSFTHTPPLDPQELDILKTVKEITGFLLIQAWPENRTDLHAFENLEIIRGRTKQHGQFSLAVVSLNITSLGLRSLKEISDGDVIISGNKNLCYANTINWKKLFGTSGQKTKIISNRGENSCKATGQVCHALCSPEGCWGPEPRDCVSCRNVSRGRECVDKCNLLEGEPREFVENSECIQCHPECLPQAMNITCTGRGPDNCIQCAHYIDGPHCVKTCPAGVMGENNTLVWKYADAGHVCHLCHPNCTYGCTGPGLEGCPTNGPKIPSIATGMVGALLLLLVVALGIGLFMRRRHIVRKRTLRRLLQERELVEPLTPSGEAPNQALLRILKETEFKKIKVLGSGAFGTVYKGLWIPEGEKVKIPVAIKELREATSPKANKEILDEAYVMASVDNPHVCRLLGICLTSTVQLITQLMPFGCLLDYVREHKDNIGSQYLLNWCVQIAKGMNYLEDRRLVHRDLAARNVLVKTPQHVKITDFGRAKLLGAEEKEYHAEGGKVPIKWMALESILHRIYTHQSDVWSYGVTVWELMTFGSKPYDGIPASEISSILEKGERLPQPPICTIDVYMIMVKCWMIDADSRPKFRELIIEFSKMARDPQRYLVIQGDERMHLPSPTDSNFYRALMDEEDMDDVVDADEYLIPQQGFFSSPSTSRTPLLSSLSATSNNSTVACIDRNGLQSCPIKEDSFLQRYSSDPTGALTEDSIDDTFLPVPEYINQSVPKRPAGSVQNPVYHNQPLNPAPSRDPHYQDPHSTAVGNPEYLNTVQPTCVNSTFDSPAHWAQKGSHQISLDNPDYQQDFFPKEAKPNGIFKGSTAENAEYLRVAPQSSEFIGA

[22] = molecular target: T1, Epidermal growth factor receptor; assay: Inhibition of EGFR in human A549 cells assessed as reduction in EGF-induced 4EBP1 phosphorylation at Thr37/46 site up to 3 uM after 4 hrs by immunoblotting method; type: cell-based
[23] = system: Epidermal growth factor receptor (Homo sapiens), P00533 [C797S]; assay: Inhibition of TEL-fused EGFR C797S mutant (unknown origin) expressed in mouse BAF3 cells assessed as decrease in cell proliferation after 72 hrs by CellTiter-Glo assay; type: cell-based
Sequence of Epidermal growth factor receptor (Homo sapiens), P00533 [C797S] (P00533 whole entry C797S, the tested form may be a part): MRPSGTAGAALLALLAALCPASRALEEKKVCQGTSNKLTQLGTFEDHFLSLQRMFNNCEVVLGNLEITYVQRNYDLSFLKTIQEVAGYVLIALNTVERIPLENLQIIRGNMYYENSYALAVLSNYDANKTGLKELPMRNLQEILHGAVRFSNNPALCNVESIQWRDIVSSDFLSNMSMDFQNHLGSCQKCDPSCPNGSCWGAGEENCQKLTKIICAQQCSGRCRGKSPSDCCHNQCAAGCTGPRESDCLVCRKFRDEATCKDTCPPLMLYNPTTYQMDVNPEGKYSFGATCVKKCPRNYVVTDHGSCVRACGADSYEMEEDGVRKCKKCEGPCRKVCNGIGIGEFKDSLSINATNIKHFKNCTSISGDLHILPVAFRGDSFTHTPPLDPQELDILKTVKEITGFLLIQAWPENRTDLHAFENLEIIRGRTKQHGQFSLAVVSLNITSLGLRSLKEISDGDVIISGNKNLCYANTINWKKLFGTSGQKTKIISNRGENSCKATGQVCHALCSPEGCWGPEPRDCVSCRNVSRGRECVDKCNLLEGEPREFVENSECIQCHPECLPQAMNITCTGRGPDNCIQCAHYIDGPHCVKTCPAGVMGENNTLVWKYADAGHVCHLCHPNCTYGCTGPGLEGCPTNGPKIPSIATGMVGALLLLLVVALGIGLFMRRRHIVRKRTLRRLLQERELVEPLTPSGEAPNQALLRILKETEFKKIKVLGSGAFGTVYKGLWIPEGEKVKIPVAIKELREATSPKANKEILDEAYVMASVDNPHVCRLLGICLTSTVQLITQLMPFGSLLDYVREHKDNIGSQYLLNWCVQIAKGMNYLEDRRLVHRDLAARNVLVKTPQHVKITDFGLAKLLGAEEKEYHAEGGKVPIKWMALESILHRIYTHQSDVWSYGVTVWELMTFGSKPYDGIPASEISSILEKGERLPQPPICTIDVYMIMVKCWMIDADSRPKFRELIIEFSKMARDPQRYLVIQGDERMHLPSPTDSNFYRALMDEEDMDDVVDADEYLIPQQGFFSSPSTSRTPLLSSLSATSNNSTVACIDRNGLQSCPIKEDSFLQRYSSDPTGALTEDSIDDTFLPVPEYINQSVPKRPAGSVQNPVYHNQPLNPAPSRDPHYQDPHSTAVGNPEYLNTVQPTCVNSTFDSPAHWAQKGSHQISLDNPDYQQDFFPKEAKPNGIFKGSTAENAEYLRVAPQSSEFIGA

[24] = Tmax in Sprague-Dawley rat at 10 mg/kg, po; type: ADME, organism-based; details: in vivo; summary of the method: as §3
NCI-H1975 [25] = assay: Induction of apoptosis in human NCI-H1975 cells assessed as increase in cleaved PARP expression level at 300 nM to 1 uM after 24 hrs by Western blot method; type: functional, cell-based
[26] = MRT (0 to t) in Sprague-Dawley rat at 10 mg/kg, po; type: ADME, organism-based; details: in vivo; summary of the method: as §3
NCI-H1975 [27] = assay: Antitumor activity against human NCI-H1975 cells xenografted in po dosed nu/nu mouse assessed as decrease in cell proliferation administered for 21 days by Ki67 staining-based immunohistochemical analysis
NCI-H3122 [28] = assay: Induction of apoptosis in human NCI-H3122 cells assessed as increase in cleaved PARP expression level at 300 nM after 24 hrs by Western blot method; type: functional, cell-based

C=CC(=O)Nc1cc(Nc2ncc(Cl)c(Nc3ccccc3S(=O)(=O)C(C)C)n2)c(OC)cc1N1CCCN(C)CC1
Ratio IC50 (Homo sapiens): 20 to 30 | inhibition [1]: inactive | half-life [2]: 0.991 h | GI50 (NCI-H3255): 31 nM | IC50 [3]: 0.82 nM | inhibition [4]: Active | GI50 at 72 h [5]: 3500 nM | IC50 [6]: 1 nM | GI50 (NCI-H1975 [7]): 15 nM | AUC(0-inf) [8]: 720 ng·h/mL | Activity (NCI-H1975 [9]): Active | GI50 (NCI-H3122 [10]): < 0.3 nM | GI50 [11]: 16 nM | GI50 (NCI-H1355): 1400 nM | Activity (NCI-H1975 [12]): Dose-dependent effect | inhibition [13]: Active | inhibition [14]: inactive | inhibition [15]: Active | MRT last [16]: 0.947 h | GI50 [17]: 1100 nM | GI50 (HCC827): 6.2 nM | TGI (NCI-H1975 [18]): Dose-dependent effect | inhibition [19]: inactive | GI50 [20]: 8.5 nM | IC50 [21]: 82.5 nM | inhibition [22]: inactive | GI50 [23]: 230 nM | Tmax [24]: 4 h | Activity (NCI-H1975 [25]): Active | MRT last [26]: 4.12 h | Activity (NCI-H1975 [27]): Dose-dependent effect | Activity (NCI-H3122 [28]): Active
